Activity calls are given as the source filed them. The rule behind the calls is not given here.
Assays:
[1] = molecular target: T1, Protein cereblon/Signal transducer and activator of transcription 3 (Homo sapiens, UniProt P40763+Q96SW2); assay: Protac activity at CRBN/STAT3 in human SUP-M2 cells assessed as degradation of STAT3 incubated for 4 hrs by western blot analysis; format: cell-based
Method in brief: (§1)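 Cells treated 4 h with compounds across 25 nM to 100 μM; STAT proteins detected by Western blot with GAPDH as loading control; STAT3 DC50 estimated by densitometry of STAT3 relative to GAPDH. Applies to MOLM-16 for all STATs, and to SU-DHL-1 and SUP-M2 for STAT3.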
Target sequence in this assay (P40763 whole entry): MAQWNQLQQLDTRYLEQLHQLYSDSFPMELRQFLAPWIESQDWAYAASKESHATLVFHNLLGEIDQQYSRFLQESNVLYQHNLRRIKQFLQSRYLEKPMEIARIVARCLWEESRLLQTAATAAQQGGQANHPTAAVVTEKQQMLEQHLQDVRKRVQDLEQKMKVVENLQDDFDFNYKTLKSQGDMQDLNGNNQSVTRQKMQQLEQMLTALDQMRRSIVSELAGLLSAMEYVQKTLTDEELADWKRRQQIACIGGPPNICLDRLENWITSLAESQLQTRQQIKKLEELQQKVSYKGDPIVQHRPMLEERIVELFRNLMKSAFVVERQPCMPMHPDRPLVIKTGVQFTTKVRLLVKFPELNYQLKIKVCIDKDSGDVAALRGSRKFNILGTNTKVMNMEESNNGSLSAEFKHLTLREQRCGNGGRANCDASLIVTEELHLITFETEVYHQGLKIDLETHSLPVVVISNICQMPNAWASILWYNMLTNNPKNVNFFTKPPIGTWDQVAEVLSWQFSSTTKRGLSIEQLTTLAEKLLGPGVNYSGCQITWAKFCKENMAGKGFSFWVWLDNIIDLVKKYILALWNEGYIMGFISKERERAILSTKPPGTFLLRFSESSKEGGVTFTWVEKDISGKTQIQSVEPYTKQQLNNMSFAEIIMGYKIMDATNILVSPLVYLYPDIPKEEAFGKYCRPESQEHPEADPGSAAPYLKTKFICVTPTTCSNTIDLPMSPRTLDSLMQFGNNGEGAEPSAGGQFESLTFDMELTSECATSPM
Target sequence in this assay (Q96SW2 whole entry): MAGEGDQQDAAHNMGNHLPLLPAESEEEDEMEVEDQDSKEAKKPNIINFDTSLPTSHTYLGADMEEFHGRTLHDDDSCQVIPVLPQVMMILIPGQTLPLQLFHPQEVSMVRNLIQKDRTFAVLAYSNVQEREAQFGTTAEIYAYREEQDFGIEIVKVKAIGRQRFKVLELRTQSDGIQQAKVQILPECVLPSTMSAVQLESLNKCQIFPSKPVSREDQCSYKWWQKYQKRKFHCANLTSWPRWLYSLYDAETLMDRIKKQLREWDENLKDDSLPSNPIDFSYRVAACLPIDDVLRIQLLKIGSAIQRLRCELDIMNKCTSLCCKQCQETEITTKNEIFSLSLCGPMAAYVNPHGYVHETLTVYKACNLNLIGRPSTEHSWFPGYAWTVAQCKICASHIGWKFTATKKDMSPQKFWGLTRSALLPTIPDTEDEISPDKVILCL

[2] = molecular target: T1, Protein cereblon/Signal transducer and activator of transcription 3; assay: Protac activity at CRBN/STAT3 in human SU-DHL-1 cells assessed as degradation of STAT3 incubated for 4 hrs by western blot analysis; format: cell-based; method in brief: as §1
Target sequence in this assay (P40763 whole entry): as the sequence (P40763 whole entry) above
Target sequence in this assay (Q96SW2 whole entry): as the sequence (Q96SW2 whole entry) above

[3] = molecular target: T1, Protein cereblon/Signal transducer and activator of transcription 3; assay: Protac activity at CRBN/STAT3 in human MOLM-16 cells assessed as degradation of STAT3 incubated for 4 hrs by western blot analysis; format: cell-based; settings: molm16; method in brief: as §1
Target sequence in this assay (P40763 whole entry): as the sequence (P40763 whole entry) above
Target sequence in this assay (Q96SW2 whole entry): as the sequence (Q96SW2 whole entry) above

[4] = molecular target: Protein cereblon/Signal transducer and activator of transcription 1-alpha/beta (Homo sapiens) (UniProt P42224+Q96SW2); assay: Protac activity at CRBN/STAT1 in human SU-DHL-1 cells […] at 0.25 to 100 uM incubated for 4 hrs by Western blot analysis; format: cell-based; settings: dose lower 0.25 µM
[5] = molecular target: Protein cereblon/Signal transducer and activator of transcription 6 (Homo sapiens) (UniProt P42226+Q96SW2); assay: Protac activity at CRBN/STAT6 in human SUP-M2 cells assessed as STAT6 degradation at 0.25 to 100 uM incubated for 4 hrs by Western blot analysis; format: cell-based; settings: SUPM2, dose 0.25-100 µM
[6] = molecular target: T1, Protein cereblon/Signal transducer and activator of transcription 3; assay: In vivo protac activity at CRBN/STAT3 degradation in SCID mouse xenografted with human MOLM16 cells assessed as reduction in STAT3 in tumor tissue at 50 mg/kg, iv measured after 24 hrs by immunoblotting analysis; format: functional, organism-based
Method in brief: (§2)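 SCID mice bearing MOLM-16 tumors given a single iv dose of 50 mg/kg or dosing vehicle. Tumor lysates immunoblotted for STAT3, STAT1 and STAT6 at time points from 1 h to at least 24 h.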
Target sequence in this assay (P40763 2-770 limits assumed): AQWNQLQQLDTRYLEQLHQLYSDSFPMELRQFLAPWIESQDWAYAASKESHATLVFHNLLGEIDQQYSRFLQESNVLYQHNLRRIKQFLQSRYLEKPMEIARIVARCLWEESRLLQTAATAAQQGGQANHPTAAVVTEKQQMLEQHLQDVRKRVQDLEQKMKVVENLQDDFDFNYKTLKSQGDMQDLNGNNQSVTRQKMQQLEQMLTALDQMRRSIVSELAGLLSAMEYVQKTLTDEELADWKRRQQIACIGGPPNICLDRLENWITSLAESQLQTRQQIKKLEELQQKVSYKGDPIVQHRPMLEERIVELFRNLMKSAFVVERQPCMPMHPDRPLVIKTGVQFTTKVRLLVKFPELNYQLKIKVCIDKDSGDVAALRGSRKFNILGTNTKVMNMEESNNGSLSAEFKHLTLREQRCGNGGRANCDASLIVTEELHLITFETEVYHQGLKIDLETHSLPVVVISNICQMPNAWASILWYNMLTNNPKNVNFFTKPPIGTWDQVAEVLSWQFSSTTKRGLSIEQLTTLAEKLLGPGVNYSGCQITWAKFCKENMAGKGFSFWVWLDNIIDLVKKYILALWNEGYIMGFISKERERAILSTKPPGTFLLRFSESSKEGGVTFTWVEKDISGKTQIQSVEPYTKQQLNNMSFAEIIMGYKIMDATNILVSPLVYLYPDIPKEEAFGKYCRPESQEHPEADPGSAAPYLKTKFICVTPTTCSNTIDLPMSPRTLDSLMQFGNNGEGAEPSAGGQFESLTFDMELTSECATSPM
Target sequence in this assay (Q96SW2 whole entry partner): as the sequence (Q96SW2 whole entry) above

[7] = (§3) Drug uptake in SCID mouse xenografted with human MOLM16 cells assessed as (2-(((5S,8S,10aR)-8-(((S)-5-amino-1-(benzhydrylamino)-1,5-dioxopentan-2-yl)carbamoyl)-3-(8-(2-(2,6-dioxopiperidin-3-yl)-1-oxoisoindolin-4-yl)oct-7-yno yl)-6-oxodecahydropyrrolo[1,2-a][1,5]diazocin-5-yl)carbamoyl)-1H-indole-5-carbonyl)phosphonic acid level in plasma at 50 mg/kg, iv measured after 1 hrs by LC-MS/MS; format: ADME, organism-based; settings: in vivo
Method in brief: (§4)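 SCID mice bearing MOLM-16 xenografts given a single iv dose of 50 mg/kg. Concentrations of parent and hydrolysis product measured in plasma (ng/mL) and tumor tissue (ng/g) at 1, 6 and 24 h.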

[8] = as §3, with “after 6” for “after 1”; format: ADME, organism-based; settings: in vivo; method in brief: as §4
[9] = as §3, with “tumor tissue” for “plasma”; format: ADME, organism-based; settings: in vivo; method in brief: as §4
[10] = as §3, with “in tumor tissue” for “in plasma”, “after 24” for “after 1”; format: ADME, organism-based; settings: in vivo; method in brief: as §4
[11] = Drug metabolism in buffer pH 4 assessed as conversion to (2-(((5S,8S,10aR)-8-(((S)-5-amino-1-(benzhydrylamino)-1,5-dioxopentan-2-yl)carbamoyl)-3-(8-(2-(2,6-dioxopiperidin-3-yl)-1-oxoisoindolin-4-yl)oct-7-ynoyl)-6-oxodecahydropyrrolo[1,2-a][1,5]diazocin-5-yl)carbamoyl)-1H-indole-5-carbonyl)phosphonic acid by measured after 2 days at 37 degC by LC/MS/MS analysis; settings: time 2.0 day
Method in brief: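 Parent compound incubated in buffer at pH 4 or pH 8, at room temperature or 37 °C. Percentages of the parent, the hydrolysis product and the glutarimide ring-opened product followed over time, up to 96 h.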

[12] = molecular target: T2, Signal transducer and activator of transcription 3 (Homo sapiens, UniProt P40763); assay: Induction of STAT3 degradation in human SU-DHL-1 cells incubated for 4 hrs by western blot analysis; format: cell-based; method in brief: as §1
[13] = molecular target: T3, Signal transducer and activator of transcription 1-alpha/beta (Homo sapiens, UniProt P42224); assay: Binding affinity to human recombinant STAT1 assessed as dissociation constant incubated for 15 mins by biolayer interferometry
T3 sequence (P42224 whole entry): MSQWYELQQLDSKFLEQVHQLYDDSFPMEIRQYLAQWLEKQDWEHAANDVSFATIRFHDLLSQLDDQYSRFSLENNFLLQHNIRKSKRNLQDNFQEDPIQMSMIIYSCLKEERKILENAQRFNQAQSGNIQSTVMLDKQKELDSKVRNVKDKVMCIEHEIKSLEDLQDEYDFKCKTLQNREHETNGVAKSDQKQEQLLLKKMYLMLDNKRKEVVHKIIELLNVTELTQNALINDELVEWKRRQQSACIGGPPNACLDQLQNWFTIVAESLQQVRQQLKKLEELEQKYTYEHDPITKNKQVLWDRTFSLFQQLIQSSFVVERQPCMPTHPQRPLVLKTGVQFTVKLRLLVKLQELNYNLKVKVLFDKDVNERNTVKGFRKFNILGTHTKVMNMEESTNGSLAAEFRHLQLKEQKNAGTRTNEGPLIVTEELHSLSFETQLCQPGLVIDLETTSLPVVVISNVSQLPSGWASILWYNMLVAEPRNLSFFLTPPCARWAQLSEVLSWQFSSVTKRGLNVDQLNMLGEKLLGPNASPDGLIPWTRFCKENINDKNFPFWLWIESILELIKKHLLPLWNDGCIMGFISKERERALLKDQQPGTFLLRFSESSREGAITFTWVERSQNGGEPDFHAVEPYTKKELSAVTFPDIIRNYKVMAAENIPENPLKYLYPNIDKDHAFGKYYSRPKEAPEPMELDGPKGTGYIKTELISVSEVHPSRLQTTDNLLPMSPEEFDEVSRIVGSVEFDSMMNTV
Method in brief: (§5)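 Biolayer interferometry with recombinant human STAT1, STAT2, STAT3, STAT4, STAT5A, STAT5B or STAT6 proteins containing their SH2 domain. Compound run in 2× serial dilutions from 200 nM. Kd taken from steady-state fitting of equilibrium responses against concentration using a 1:1 binding model.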

Mus musculus = assay: In vivo induction of STAT6 degradation in SCID mouse xenografted with human MOLM16 cells assessed as reduction in STAT6 in tumor tissue at 50 mg/kg, iv measured after 24 hrs by immunoblotting analysis; format: functional, organism-based; method in brief: as §2
[14] = molecular target: T2, Signal transducer and activator of transcription 3; assay: Binding affinity to human recombinant STAT3 assessed as dissociation constant incubated for 15 mins by biolayer interferometry; method in brief: as §5
[15] = Stability of the compound in complete cell culture medium measured upto 100 hrs by LC/MS/MS analysis; format: physicochemical
Method in brief: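 Compound incubated at 37 °C in the cell culture media used for cellular assays; percentages of parent and conversion products determined at time points up to 96 h.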

T2 sequence (P40763 whole entry): as the sequence (P40763 whole entry) above
Sequence of Protein cereblon/Signal transducer and activator of transcription 6 (Homo sapiens) (P42226 2-847 limits assumed): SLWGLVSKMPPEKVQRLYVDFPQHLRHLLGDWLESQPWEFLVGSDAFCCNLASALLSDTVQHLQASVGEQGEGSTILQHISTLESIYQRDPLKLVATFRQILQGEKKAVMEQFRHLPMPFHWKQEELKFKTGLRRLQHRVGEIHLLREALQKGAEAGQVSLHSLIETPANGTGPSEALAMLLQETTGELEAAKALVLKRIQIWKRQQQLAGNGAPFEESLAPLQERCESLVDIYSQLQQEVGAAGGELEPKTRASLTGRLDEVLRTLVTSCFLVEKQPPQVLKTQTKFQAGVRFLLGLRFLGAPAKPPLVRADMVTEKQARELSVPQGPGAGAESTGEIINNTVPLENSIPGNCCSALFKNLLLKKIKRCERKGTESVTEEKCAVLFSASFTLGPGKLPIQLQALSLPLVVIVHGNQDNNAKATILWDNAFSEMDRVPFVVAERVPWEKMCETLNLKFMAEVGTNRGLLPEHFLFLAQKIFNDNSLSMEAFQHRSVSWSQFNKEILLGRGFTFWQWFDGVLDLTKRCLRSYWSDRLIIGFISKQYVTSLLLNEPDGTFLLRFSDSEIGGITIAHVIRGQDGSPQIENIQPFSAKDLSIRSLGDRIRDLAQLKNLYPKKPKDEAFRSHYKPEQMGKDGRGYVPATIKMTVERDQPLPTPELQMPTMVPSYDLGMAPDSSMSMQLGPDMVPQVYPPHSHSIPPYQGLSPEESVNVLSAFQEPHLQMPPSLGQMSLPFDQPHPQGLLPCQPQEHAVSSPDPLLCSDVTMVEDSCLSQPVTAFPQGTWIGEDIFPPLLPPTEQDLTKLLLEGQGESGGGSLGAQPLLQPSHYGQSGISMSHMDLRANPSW
Sequence of Protein cereblon/Signal transducer and activator of transcription 6 (Homo sapiens) (Q96SW2 whole entry partner): as the sequence (Q96SW2 whole entry) above

Structure (SMILES) | DC50 [1] [nM] | DC50 [2] [nM] | DC50 [3] [nM] | Activity [4] | Activity [5] | Activity [6] | Drug uptake [7] [ng/mL] | Drug uptake [8] [ng/mL] | Drug uptake [9] [ng/g] | Drug uptake [10] [ng/g] | Drug metabolism [11] [%] | DC50 [12] [nM] | Kd [13] [nM] | Activity (Mus musculus) | Kd [14] [nM] | Stabilty [15]
NC(=O)CC[C@H](NC(=O)[C@@H]1CC[C@@H]2CCN(C(=O)CCCCCC#Cc3cccc4c3CN(C3CCC(=O)NC3=O)C4=O)C[C@H](NC(=O)c3cc4cc(C(F)(F)P(=O)(O)O)ccc4[nH]3)C(=O)N21)C(=O)NC(c1ccccc1)c1ccccc1 (stereo partly specified) | 2500 | 61 | 380 | inactive | inactive | Active | 48476 | 25560 | 6350 | 396 | 50 | – | – | – | – | –
NC(=O)CC[C@H](NC(=O)[C@@H]1CC[C@@H]2CCN(C(=O)CCCCCC#Cc3cccc4c3CN(C3CCC(=O)NC3=O)C4=O)C[C@H](NC(=O)c3cc4cc(C(=O)P(=O)(O)O)ccc4[nH]3)C(=O)N21)C(=O)NC(c1ccccc1)c1ccccc1 (stereo partly specified) | – | – | – | – | – | – | – | – | – | – | – | 17 | > 10 | inactive | 28 | Stable

Reference: ChEMBL document CHEMBL4706770, “SD-91 as A Potent and Selective STAT3 Degrader Capable of Achieving Complete and Long-Lasting Tumor Regression” (ACS Med Chem Lett, 2021)
